From ChEMBL document CHEMBL1131019, “Minimal-size, constrained corticotropin-releasing factor agonists with i-(i+3) Glu-Lys and Lys-Glu bridges” (1998) come the findings set out here.

Molecules are shown by their SMILES. “And” between values parts separate entries of the source, which are not always exact repeats. Identical values can stand only once. Square brackets hold non-standard residues; d marks the D form. Peptide text beside a SMILES is read from it. Nle = CCCC[C@H](N)C(=O)O

The species named for this test is Rattus norvegicus. Nature of the test: In vitro for agonist activity by measuring release of ACTH by rat pituitary cells in culture relative to human Corticotropin-Releasing factor (CRF). It counts as functional, Pituitary gland cell. The method in brief:
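Male Sprague–Dawley rat anterior pituitary cells, collagenase-dissociated, plated at 0.16 × 10⁶ cells/well in 2% FBS medium. After 3 days, washed into 0.1% BSA medium, preincubated 1 h, washed again, then exposed to peptide for 3 h. Medium ACTH measured by radioimmunoassay.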
With `CC[C@H](C)[C@H](NC(=O)[C@H](CO)NC(=O)[C@H](CC(C)C)NC(=O)[C@H](CO)NC(=O)[C@@H]1CCCN1C(C)=O)C(=O)N[C@@H](CC(=O)O)C(=O)N[C@@H](CC(C)C)C(=O)N[C@H](C(=O)N[C@H](Cc1ccccc1)C(=O)N[C@@H](Cc1c[nH]cn1)C(=O)N[C@@H](CC(C)C)C(=O)N[C@@H](CC(C)C)C(=O)N[C@@H](CCCN=C(N)N)C(=O)N[C@H](C(=O)N[C@@H](CC(C)C)C(=O)N[C@@H](CC(C)C)C(=O)N[C@@H](CCC(=O)O)C(=O)N[C@@H](CC(C)C)C(=O)N[C@@H](C)C(=O)N[C@@H](CCCN=C(N)N)C(=O)N[C@H](C(=O)N[C@@H](CCC(N)=O)C(=O)N[C@@H](CO)C(=O)N[C@@H](CCC(N)=O)C(=O)N[C@@H](CCCN=C(N)N)C(=O)N[C@@H](CCC(=O)O)C(=O)N1C(=O)[C@H](CCC(=O)O)NC(=O)[C@H](C)NC(=O)[C@@H](N)CCC(=O)NCCCC[C@H]1C(=O)N[C@@H](CC(N)=O)C(=O)N[C@@H](CCCN=C(N)N)C(=O)N[C@H](C(=O)N[C@H](C(=O)N[C@@H](Cc1ccccc1)C(=O)N[C@@H](CC(=O)O)C(=O)N[C@@H](CO)C(=O)N[C@H](C(N)=O)C(C)C)[C@@H](C)CC)[C@@H](C)CC)[C@@H](C)O)[C@@H](C)O)[C@@H](C)O`, the Potency is listed as 3.8. The figure for `CCCC[C@H](NC(=O)[C@H](CCC(=O)O)NC(=O)[C@@H](NC(=O)[C@H](CCCC)NC(=O)[C@H](CC(N)=O)NC(=O)[C@H](CCCN=C(N)N)NC(=O)[C@H](CC(C)C)NC(=O)[C@H](CC(C)C)NC(=O)[C@H](Cc1c[nH]cn1)NC(=O)[C@@H](Cc1ccccc1)NC(=O)[C@@H](NC(=O)[C@H](CC(C)C)NC(=O)[C@H](CC(=O)O)NC(=O)[C@@H](NC(=O)[C@H](CO)NC(=O)[C@@H](NC(=O)[C@@H]1CCCN1C(=O)[C@@H]1CCCN1C(=O)[C@H](CC(=O)O)NC(=O)[C@H](CC(=O)O)NC(=O)[C@@H](N)CC(N)=O)[C@@H](C)CC)[C@@H](C)CC)[C@@H](C)O)[C@@H](C)CC)C(=O)N[C@@H](C)C(=O)N[C@@H](CCCN=C(N)N)C(=O)N[C@H](C(=O)N[C@@H](CCC(=O)O)C(=O)N[C@@H](CC(N)=O)C(=O)N[C@@H](CCC(=O)OC)C(=O)N[C@@H](CCCN=C(N)N)C(=O)N[C@@H](CCC(=O)O)C(=O)N1C(=O)CNC(=O)[C@H](C)NC(=O)[C@@H](N)CCC(=O)NCCCC[C@H]1C(=O)N[C@@H](CC(N)=O)C(=O)N[C@@H](CCCN=C(N)N)C(=O)N[C@@H](CCCCN)C(=O)N[C@@H](Cc1ccc(O)cc1)C(=O)N[C@@H](CC(C)C)C(=O)N[C@@H](CC(=O)O)C(=O)N[C@@H](CCC(=O)O)C(=O)N[C@H](C(N)=O)C(C)C)[C@@H](C)CC` is 2.9. Compound `CC[C@H](C)[C@H](NC(=O)[C@H](CO)NC(=O)[C@H](CC(C)C)NC(=O)[C@H](CO)NC(=O)[C@H]1CCCN1C(=O)[C@H](CC(N)=O)NC(=O)[C@@H](N)CC(=O)O)C(=O)N[C@@H](CC(=O)O)C(=O)N[C@@H](CC(C)C)C(=O)N[C@H](C(=O)N[C@@H](Cc1ccccc1)C(=O)N[C@@H](Cc1c[nH]cn1)C(=O)N[C@@H](CC(C)C)C(=O)N[C@@H](CC(C)C)C(=O)N[C@@H](CCCN=C(N)N)C(=O)N[C@H](C(=O)N[C@@H](CC(C)C)C(=O)N[C@@H](CC(C)C)C(=O)N[C@@H](CCC(=O)O)C(=O)N[C@@H](CC(C)C)C(=O)N[C@@H](C)C(=O)N[C@@H](CCCN=C(N)N)C(=O)N[C@H](C(=O)N[C@@H](CCC(N)=O)C(=O)N[C@@H](CO)C(=O)N[C@@H](CCC(N)=O)C(=O)N[C@@H](CCCN=C(N)N)C(=O)N[C@@H](CCC(=O)O)C(=O)N[C@@H](CCCN=C(N)N)C(=O)N[C@@H](C)C(=O)N[C@@H](CCC(=O)O)C(=O)N[C@@H](CCC(N)=O)C(=O)N[C@@H](CC(N)=O)C(=O)N[C@@H](CCCN=C(N)N)C(=O)N[C@H](C(=O)N[C@H](C(=O)N[C@@H](Cc1ccccc1)C(=O)N[C@@H](CC(=O)O)C(=O)N[C@@H](CO)C(=O)N[C@H](C(N)=O)C(C)C)[C@@H](C)CC)[C@@H](C)CC)[C@@H](C)O)[C@@H](C)O)[C@@H](C)O` (stereo in doubt; 36) yielded a Potency of 3.1.

As to `CCCC[C@H](NC(=O)[C@H](CCC(=O)O)NC(=O)[C@H](CC(C)C)NC(=O)[C@H](CCCC)NC(=O)[C@H](CCC(=O)O)NC(=O)[C@H](CCCN=C(N)N)NC(=O)[C@H](CC(C)C)NC(=O)[C@H](CC(C)C)NC(=O)[C@H](Cc1c[nH]cn1)NC(=O)[C@@H](Cc1ccccc1)NC(=O)[C@@H](NC(=O)[C@H](CC(C)C)NC(=O)[C@H](CC(=O)O)NC(=O)[C@H](CC(C)C)NC(=O)[C@H](CO)NC(=O)[C@@H](NC(=O)[C@@H]1CCCN1C(=O)[C@@H]1CCCN1C(C)=O)[C@@H](C)CC)[C@@H](C)O)C(=O)N[C@@H](C)C(=O)N[C@@H](CCCCN)C(=O)N[C@@H](C)C(=O)N[C@@H](CCC(=O)O)C(=O)N[C@@H](CCC(N)=O)C(=O)N[C@@H](CCC(=O)O)C(=O)N[C@@H](C)C(=O)N[C@@H](CCC(=O)O)C(=O)N1C(=O)[C@H](C)NC(=O)[C@H](C)NC(=O)[C@@H](N)CCC(=O)NCCCC[C@H]1C(=O)N[C@@H](CC(N)=O)C(=O)N[C@@H](CCCN=C(N)N)C(=O)N[C@@H](CC(C)C)C(=O)N[C@@H](CC(C)C)C(=O)N[C@@H](CC(C)C)C(=O)N[C@@H](CCC(=O)O)C(=O)N[C@@H](CCC(=O)O)C(=O)N[C@@H](C)C(N)=O`, the Potency was 7.5. With `CCCC[C@H](NC(=O)[C@H](CCC(=O)O)NC(=O)[C@H](CC(C)C)NC(=O)[C@H](CCCC)NC(=O)[C@H](CCC(=O)O)NC(=O)[C@H](CCCN=C(N)N)NC(=O)[C@H](CC(C)C)NC(=O)[C@H](CC(C)C)NC(=O)[C@H](Cc1c[nH]cn1)NC(=O)[C@H](Cc1ccccc1)NC(=O)[C@@H](NC(=O)[C@H](CC(C)C)NC(=O)[C@H](CC(=O)O)NC(=O)[C@H](CC(C)C)NC(C)=O)[C@@H](C)O)C(=O)N[C@@H](C)C(=O)N[C@@H](CCCCN)C(=O)N[C@@H](C)C(=O)N[C@@H](CCC(=O)O)C(=O)N[C@@H](CCC(N)=O)C(=O)N[C@@H](CCC(=O)O)C(=O)N[C@@H](C)C(=O)N[C@@H](CCC(=O)O)C(=O)N[C@@H](CCC(N)=O)C(=O)N[C@@H](C)C(=O)N[C@@H](C)C(=O)N[C@@H](CC(C)C)C(=O)N[C@@H](CC(N)=O)C(=O)N[C@@H](CCCN=C(N)N)C(=O)N[C@@H](CC(C)C)C(=O)N[C@@H](CC(C)C)C(=O)N[C@@H](CC(C)C)C(=O)N[C@@H](CCC(=O)O)C(=O)N[C@@H](CCC(=O)O)C(=O)N[C@@H](C)C(N)=O` (Ac-LDLTFHLLRE[Nle]LE[Nle]AKAEQEAEQAALNRLLLEEA-NH2) the figure was 0.004. The compound `CCCC[C@H](NC(=O)[C@H](CCC(=O)O)NC(=O)[C@@H](NC(=O)[C@H](CCCC)NC(=O)[C@H](CC(N)=O)NC(=O)[C@H](CCCN=C(N)N)NC(=O)[C@H](CC(C)C)NC(=O)[C@H](CC(C)C)NC(=O)[C@H](Cc1c[nH]cn1)NC(=O)[C@@H](Cc1ccccc1)NC(=O)[C@@H](NC(=O)[C@H](CC(C)C)NC(=O)[C@H](CC(=O)O)NC(=O)[C@@H](NC(=O)[C@H](CO)NC(=O)[C@@H](NC(=O)[C@@H]1CCCN1C(=O)[C@@H]1CCCN1C(=O)[C@H](CC(=O)O)NC(=O)[C@H](CC(=O)O)NC(=O)[C@@H](N)CC(N)=O)[C@@H](C)CC)[C@@H](C)CC)[C@@H](C)O)[C@@H](C)CC)C(=O)N[C@@H](C)C(=O)N[C@@H](CCCN=C(N)N)C(=O)N[C@H](C(=O)N[C@@H](CCC(=O)O)C(=O)N[C@@H](CC(N)=O)C(=O)N[C@@H](CCC(=O)OC)C(=O)N[C@@H](CCCN=C(N)N)C(=O)N[C@@H](CCC(=O)O)C(=O)N[C@@H](CCC(=O)O)C(=O)N[C@@H](C)C(=O)NCC(=O)N[C@@H](CCCCN)C(=O)N[C@@H](CC(N)=O)C(=O)N[C@@H](CCCN=C(N)N)C(=O)N[C@@H](CCCCN)C(=O)N[C@@H](Cc1ccc(O)cc1)C(=O)N[C@@H](CC(C)C)C(=O)N[C@@H](CC(=O)O)C(=O)N[C@@H](CCC(=O)O)C(=O)N[C@H](C(N)=O)C(C)C)[C@@H](C)CC` showed a Potency of 1.1.

As for `CCCC[C@H](NC(=O)[C@H](CCCN=C(N)N)NC(=O)[C@H](CC(C)C)NC(=O)[C@H](CC(C)C)NC(=O)[C@H](CCC(=O)O)NC(=O)[C@H](CC(C)C)NC(=O)[C@H](CC(C)C)NC(=O)[C@H](CC(C)C)NC(=O)[C@H](CC(=O)O)NC(=O)[C@@H](NC(=O)[C@H](CO)NC(=O)[C@@H](NC(=O)[C@@H]1CCCN1C(=O)[C@@H]1CCCN1C(=O)CNC(=O)[C@H](CCC(=O)O)NC(=O)[C@@H]1CCCN1)[C@@H](C)CC)[C@@H](C)CC)C(=O)N[C@@H](CCCC)C(=O)N[C@H](C(=O)N[C@@H](CCC(=O)O)C(=O)N[C@H](C(=O)N[C@@H](CCC(=O)O)C(=O)N[C@@H](CCCCN)C(=O)N[C@@H](CCC(N)=O)C(=O)N[C@@H](CCC(=O)O)C(=O)N[C@@H](CCCCN)C(=O)N[C@@H](CCC(=O)O)C(=O)N[C@@H](CCCCN)C(=O)N[C@H](CCC(=O)O)C(=O)N[C@H](CCC(N)=O)C(=O)N[C@H](C)C(=O)N[C@H](CCCCN)C(=O)N[C@H](CC(N)=O)C(=O)N[C@H](CC(N)=O)C(=O)N[C@H](CCCN=C(N)N)C(=O)N[C@H](CC(C)C)C(=O)N[C@H](CC(C)C)C(=O)N[C@H](CC(C)C)C(=O)N[C@H](CC(=O)O)C(=O)N[C@@H](C(=O)N[C@@H](C(N)=O)[C@H](C)CC)[C@H](C)O)[C@@H](C)CC)[C@@H](C)CC`, the Potency was 0.53 and 0.54. The figure for `CCCC[C@H](NC(=O)[C@H](CCC(=O)O)NC(=O)[C@H](CC(C)C)NC(=O)[C@H](CCCC)NC(=O)[C@H](CCC(=O)O)NC(=O)[C@H](CCCN=C(N)N)NC(=O)[C@H](CC(C)C)NC(=O)[C@H](CC(C)C)NC(=O)[C@H](Cc1c[nH]cn1)NC(=O)[C@@H](Cc1ccccc1)NC(=O)[C@@H](NC(=O)[C@H](CC(C)C)NC(=O)[C@H](CC(=O)O)NC(=O)[C@H](CC(C)C)NC(=O)[C@H](CO)NC(=O)[C@@H](NC(=O)[C@@H]1CCCN1C(=O)[C@@H]1CCCN1C(C)=O)[C@@H](C)CC)[C@@H](C)O)C(=O)N[C@@H](C)C(=O)N[C@@H](CCCCN)C(=O)N[C@@H](C)C(=O)N[C@@H](CCC(=O)O)C(=O)N[C@@H](CCC(N)=O)C(=O)N[C@@H](CCC(=O)O)C(=O)N[C@@H](C)C(=O)N[C@@H](CCC(=O)O)C(=O)N[C@@H](CCC(N)=O)C(=O)N[C@@H](C)C(=O)N[C@@H](C)C(=O)N[C@@H](CC(C)C)C(=O)N[C@@H](CC(N)=O)C(=O)N[C@@H](CCCN=C(N)N)C(=O)N[C@@H](CC(C)C)C(=O)N[C@@H](CC(C)C)C(=O)N[C@@H](CC(C)C)C(=O)N[C@@H](CCC(=O)O)C(=O)N[C@@H](CCC(=O)O)C(=O)N[C@@H](C)C(N)=O` is 1.3.
